This data set can be described thus: Toxicity liver stage against HepG2, at 10uM. The data set is classed as cell-based. Also noted: test concentration 10 uM, cell line HepG2-A16-CD81EGFP. Particulars: human, HepG2-A16-CD81EGFP cells; read-out: INHIBITION
The procedure, abridged:
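Uninfected HepG2-A16-CD81EGFP cells, 3 × 10^3 per well, 1536-well, plated on prespotted compound at 10 μM final, parasite-free screening media added to match infected plates; puromycin 10 μM positive, DMSO 0.5% negative; run in parallel with 48 h PbLuc assay at 37 °C, 5% CO2; viability by CellTiter-Glo luminescence, normalized to controls.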
Regarding `COc1ccc(Cl)cc1C(=O)NCC1CCN(C(=O)c2ccoc2)CC1`, the cytotoxicity at 10 µM stood at 10.1%.

As to `CS(=O)(=O)NCCn1ccc(-c2cccs2)n1`, the cytotoxicity at 10 µM stood at 1.43%. With `N#CCC(=O)NCc1nnc2n1CCN(Cc1ccco1)C2` the figure was -139%; with `O=C(c1ccco1)N1CCOCC2(C1)CN(c1ccccn1)C(=O)CO2` (stereo not drawn), 3.16%; with `CCCOc1cccc(C(=O)Oc2cc(=O)n3cccc(C)c3n2)c1`, 12.1%. With `CC(C)CN1CCn2c(nc3cc(C(=O)NC(C)C)ccc32)C1`, the cytotoxicity at 10 µM turned out to be 0.889%. `C=C/C=c1\c(=C/C)oc2c(NCc3ccccc3)nc(CC)nc12`: the cytotoxicity at 10 µM stood at 10.4%. Consider `CCc1cc(OC)c(OC)cc1C(=O)Nc1cccnc1`, for which the cytotoxicity at 10 µM was 4.94%. With `Cc1nn(C)c2c(N3CCSCC3)nc(C3CC3)nc12` the figure was 7.29%; with `COc1cc(NCc2ccc(Cl)cc2)c(-c2nn[nH]n2)cc1OC`, 10.1%; with `O=C(NCCO)C1(CC2CC(c3ccc(F)cc3)=NO2)CCOCC1` (stereo not drawn), -2.55%. The result for `CCNC(=O)[C@@H]1CN(Cc2ccccc2)C[C@H]1C(=O)c1ccc(F)cc1` reads 3.38%; that for `O=C(Nc1ccc(F)cc1)N1CCC(CO)(Nc2ccccc2)CC1`, 2.94%; that for `O=C(NCCO)NC(c1ccccc1)c1ccc2c(c1)CCCO2` (stereo not drawn), 2.73%. The result for `O=C(Cc1ccn[nH]1)Nc1cncc(Br)c1O` reads -3.93%. Regarding `CC(C)(C)CC(NC(=O)c1nc(=O)[nH][nH]1)c1ccc(F)cc1` (stereo not drawn), the cytotoxicity at 10 µM is -2.42%.

Consider `COCCN(C(=O)c1ccoc1C)c1ccc(C#N)cc1`, for which the cytotoxicity at 10 µM was -4.9%. With `COc1c(Cl)cc(C(=O)NCc2n[nH]c(C)n2)cc1Cl` the figure was 1.42%; with `COc1c(C2CCCN2Cc2nccn2C)c(C)nn1C` (stereo not drawn), 3.06%; with `Cc1nc(C)c(S(=O)(=O)NC(=O)c2cccs2)s1`, -0.837%. The result for `CC(C(=O)Nc1nccs1)N(C)Cc1cccc(C#N)c1` (stereo not drawn) reads 1.88%; that for `CCOc1ccccc1CCC(=O)Nc1c(C)nn(C)c1C`, -3.91%; that for `O=C1CCCN1CCN1CCC(c2ccn[nH]2)CC1`, 11.3%. With `CC(NC(=O)CN1CCN(c2cccc(Cl)c2)CC1)c1ccco1` (stereo not drawn) the figure was -11.1%; with `Cn1ccc(CN2CCCC(CNS(C)(=O)=O)C2)cc1=O` (stereo not drawn), 9.31%. Consider `CC(=O)NCCCSC1CCCN(c2ccccc2Cl)C1=O` (stereo not drawn), for which the cytotoxicity at 10 µM is -0.5%. Regarding `O=C(CS(=O)(=O)Cc1nnnn1C1CC1)NCCc1ccccc1`, the cytotoxicity at 10 µM was found to be 2.92%. The result for `CCN(CC)C(=O)C1CCN(C(=O)Nc2cccnc2OC)CC1` reads 19%; that for `Cc1cc(C)c(S(=O)(=O)NCCC(=O)NCc2ccoc2)c(C)c1`, 4.05%; that for `COc1cc(C)nc(N2CCN(C(=O)CCc3ccco3)CC2)n1`, 7.92%. With `CC(O)CN1CCN(C(=O)c2ccnc(N(C)C)c2)CC1` (stereo not drawn) the figure was 4.37%; with `CC(=O)N1CCCN(C(=O)CN(C)c2ccc(Cl)cn2)CC1`, -7.64%; with `CCCN1CCN(S(=O)(=O)c2ncn(C)c2Cl)CC1`, 9.97%.

As for `O=C(c1ccc(O)c(Cl)c1)N1CCN(c2nccs2)CC1`, the cytotoxicity at 10 µM is -10.3%. The result for `Cc1nn(C)c(C)c1CNCc1cccnc1N1CCOCC1` reads -138%. The result for `CS(=O)(=O)Cc1ccc(C(=O)NCC2Cc3ccccc3O2)cc1` (stereo not drawn) reads 6.6%; that for `COc1ccc(Nc2ncccc2C#N)cc1N1CCCC1=O`, 6.86%; that for `CC(C)C(C#N)N1CCN(Cc2nccn2CC(F)(F)F)CC1` (stereo not drawn), 0.172%. With `Cn1cc(N2CCCC(Oc3ccc(F)cc3Cl)C2=O)cn1` (stereo not drawn) the figure was -3.3%.

For `O=C(O)c1csc(S(=O)(=O)N2CCCc3cccc(OC(F)F)c32)c1`, the cytotoxicity at 10 µM was -13.5%. For the molecule `O=C(NCCCC(=O)N1CCN(CC2CC2)c2ccccc21)C1CC1`, the cytotoxicity at 10 µM is -9.59%.

For the molecule `COc1ccc(C)c2c1N(C(=O)c1cnc3onc(C)c3c1)CCC2`, the cytotoxicity at 10 µM was -1.67%. The result for `O=C(CN(CC(O)c1ccc(F)cc1)C1CC1)NC1CCOCC1` (stereo not drawn) reads 0.0428%. With `CCS(=O)(=O)CCN(C)C(=O)NC(C)c1ccc(C)s1` (stereo not drawn) the figure was -9.02%. For `N#Cc1cc(S(N)(=O)=O)ccc1NC1CCc2cc(Cl)ccc21` (stereo not drawn), the cytotoxicity at 10 µM amounted to 29.1%. The result for `Cc1ccc(NC(=O)N(CCO)CCO)c(OCc2ccccc2)c1` reads 18.4%; that for `Cc1nnc(Cn2cc(I)cc(C)c2=O)o1`, 0.0894%; that for `CN1C(=O)CCN(C(=O)C2CCCCC2)c2ccccc21`, 20.8%. The result for `COCCN1CCC(CNC(=O)C2(C#N)CCCCC2)CC1` reads -11.1%. The result for `CC(C)N(C)CC(=O)N(C)Cc1nc(C(F)(F)F)cs1` reads -2.96%; that for `COC(=O)CCN1CCCC1c1ccccc1Cl` (stereo not drawn), 19.6%; that for `O=C(NCC1CC1)C1=NOC2(CCN(S(=O)(=O)Cc3ccccc3)C2)C1` (stereo not drawn), -2.1%. Consider `O=C(c1ccc[nH]1)N1CCC2(CC1)CC(Oc1cccnc1)CO2` (stereo not drawn), for which the cytotoxicity at 10 µM was -7.69%. The result for `COC[C@@H]1CC[C@H]2[C@H](CCN2S(=O)(=O)c2cccc(C)c2)O1` reads 3.29%; that for `Cc1cc(C)c2nc(C)cc(C(=O)N3CC(O)CO3)c2c1` (stereo not drawn), 16.5%; that for `CNS(=O)(=O)CCn1cc(-c2ccc(OC)c(OC)c2)nn1`, 1.9%.

With `Cc1nc[nH]c1CN1CCn2nc(CN3Cc4ccccc4C3)cc2C1`, the cytotoxicity at 10 µM was 3.79%.

For `CCc1nccn1CCC(=O)N1CC[C@@H](c2sccc2C)[C@H](O)C1`, the cytotoxicity at 10 µM is -6.04%.

In the case of `C/C=C(\C)CN1C[C@@H](NC(=O)c2ccc(O)c(Cl)c2)C[C@H]1C(=O)NCC`, the cytotoxicity at 10 µM stood at 9.23%. `CCNC(=O)[C@@H]1C[C@H](NC(=O)c2cncnc2C)CN1Cc1ccsc1`: the cytotoxicity at 10 µM was 2.12%. The result for `Cc1cc(C(=O)NC2CCCCNC2=O)c(=O)[nH]c1C` (stereo not drawn) reads -3.35%; that for `CCCc1nc(NC2(COC)CCCC2)c2cnn(C)c2n1`, -1.43%; that for `CCn1cnc(NC(=O)N2CCCC(c3ccccc3)CC2)n1` (stereo not drawn), 2.7%.

Turning to `CC(C)(C)CN1CCCC(O)(CN2CCc3[nH]ncc3C2)C1=O` (stereo not drawn), the cytotoxicity at 10 µM is -5.14%. The result for `COc1ccc(-n2c(SCC(=O)O)nnc2-c2cn[nH]c2)cc1` reads -4.59%; that for `CCc1cc(N[C@H](C(N)=O)[C@@H](C)CC)n2nccc2n1`, 2.99%; that for `CCN1CC(C(=O)N2CC(Oc3ccccc3Cl)C2)CC1=O` (stereo not drawn), -2.83%. With `CCn1ccc(CN(C)C(=O)CSc2nnc(N)s2)n1` the figure was 3.45%; with `OC1CCN(CCCNc2ncccn2)CC1`, 2.68%; with `CN(C)c1nc2c(c(N3CCC(O)CC3)n1)CN(CC(C)(C)C)CC2`, 7.5%. The result for `Fc1ccc(C2(CNCC(F)F)CCOC2)cc1` (stereo not drawn) reads -152%; that for `CCN(CC)C(=O)C1CCCN(CC(=O)Nc2c(C)nn(CC)c2C)C1` (stereo not drawn), 2.13%. On to `CCn1ccnc1C1CCCN(C(=O)c2sc(C)nc2C)C1` (stereo not drawn), for which the cytotoxicity at 10 µM came to 1.24%.

Regarding `Cc1nc(N2CCCC(C)C2)nc2cc(S(C)(=O)=O)ccc12` (stereo not drawn), the cytotoxicity at 10 µM is -24.2%. Take `Cc1cc(C)c2c(N3CCC(O)(Cn4ccnc4)CC3)ncnc2n1`: the cytotoxicity at 10 µM was -3.28%.

`CN(CC1COCCO1)c1ncnc2cc(F)ccc12` (stereo not drawn): the cytotoxicity at 10 µM worked out at 0.613%. The result for `COCCOC(=O)N1CCC(c2nccn2CC2CC2)CC1` reads -2.08%. The result for `O=C(Cc1n[nH]c(-c2cncc(Br)c2)n1)NCc1ccccn1` reads -1.39%.

Consider `Cn1cc(-c2ccnc(NCC3CC3)n2)cn1`, for which the cytotoxicity at 10 µM was -134%. The result for `O=c1cc(C2CCNCC2)nc(CCCc2ccccc2)[nH]1` reads 2.03%; that for `CCOc1ncccc1NC(=O)N1CCCC(CNC(N)=O)C1` (stereo not drawn), -11.1%. For the molecule `Cc1nccc(C(=O)N2CCCC2c2noc(C(C)C)n2)n1` (stereo not drawn), the cytotoxicity at 10 µM was -16.4%. As to `c1cc(-c2nc(CN3CCc4c(ncn4C4CC4)C3)cs2)cs1`, the cytotoxicity at 10 µM was -4.25%. With `c1cncc(-c2noc(CN3CCc4cncnc4C3)n2)c1` the figure was -3.39%; with `Cc1nc(C2CCCN2CCCS(N)(=O)=O)no1` (stereo not drawn), -10.3%; with `Clc1ccc2cccnc2c1CN1CCCC(Cn2cncn2)C1` (stereo not drawn), 8.38%. With `CCN(CC1CCOC1)C(=O)Nc1ccc(OC)nc1` (stereo not drawn) the figure was -4.2%; with `OC(COCc1ccccc1Cl)CN1CC(n2cccn2)C1` (stereo not drawn), -7.7%; with `CN1CCOC(CNCc2coc(-c3ccccc3)n2)C1` (stereo not drawn), -5.1%. As to `Cc1cnn(CC2CCCN2C(=O)CCc2nc3ccccc3[nH]2)c1` (stereo not drawn), the cytotoxicity at 10 µM was -12.9%.

With `CC(O)CNC(=O)NCc1cccnc1OC1CCCC1` (stereo not drawn), the cytotoxicity at 10 µM was found to be 2.29%.

In the case of `Cc1nn(C)c(N(C)C)c1CNCc1ccccc1Cn1cncn1`, the cytotoxicity at 10 µM is 3.85%. The result for `Cc1nn(C)c(C)c1CCn1cncc1-c1ccc2c(c1)CC(C)N2C` (stereo not drawn) reads -0.168%; that for `Cc1ccc2c(c1)C(NC(=O)N(C)C)CC21CCN(CC2CC2)CC1` (stereo not drawn), 4.44%; that for `c1cnc(N2CCCC(NCc3cccc4c3OCCO4)C2)nc1` (stereo not drawn), -8.18%. The result for `Cc1cccc(N2CCc3ncc(CNS(C)(=O)=O)n3CC2)n1` reads 8.39%; that for `CCN(C)c1ncnc2c1CCN(Cc1ccc(F)cc1)CC2`, 3.1%; that for `O=c1cc(Cn2cncn2)nc2n1CCCN(Cc1ccc(F)cc1)C2`, 4.43%.

The values are drawn from ChEMBL document CHEMBL4513216, “Probing the Open Global Health Chemical Diversity Library for Multistage-Active Starting Points for Next-Generation Antimalarials” (ACS Infect Dis, 2020).
